Among all 330,000 compounds or so, about 300 (0.091%) were called active.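 The calls were made as follows: active = percent activation above the screen-wide mean plus 3 SD (cut at about 25% in these data); inactive = the rest.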 Only a selection was taken, and actives are over-represented in it overall.

Chain of Caspase-7 (Homo sapiens) (P55210 whole entry D23A/D198A/D206A): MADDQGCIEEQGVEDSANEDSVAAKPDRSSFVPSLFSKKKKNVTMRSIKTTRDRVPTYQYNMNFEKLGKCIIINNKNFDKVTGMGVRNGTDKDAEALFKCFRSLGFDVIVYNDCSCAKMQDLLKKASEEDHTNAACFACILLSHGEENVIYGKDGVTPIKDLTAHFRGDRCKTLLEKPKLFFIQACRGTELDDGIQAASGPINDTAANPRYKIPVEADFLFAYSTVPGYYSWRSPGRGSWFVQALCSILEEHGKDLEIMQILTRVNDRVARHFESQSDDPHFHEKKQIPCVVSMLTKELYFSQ

The target in the assay is Caspase-7 (Homo sapiens) (UniProt P55210). As to the kind of experiment: procaspase-7 activators, primary screen, counter-screen for procaspase-3 activator project, biochemical, absorbance, HTS, human (AID 463210). To be noted: recombinant procaspase-7, Ac-DEVD-pNA absorbance 405 nm; at 8.5 µM; hits give high values; D23A/D198A/D206A triple mutant, cannot self-cleave; scale: DMSO 0, 5 µM enzyme 100. Put shortly:
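Material: Procaspase-7 triple mutant (PC-7 D3A) | Quantity: 2 µM procaspase-7 mutant as dispensed | Reagent: DEVD-pNA substrate | Times: 1 h preincubation, 2 h reaction | Technique: 405 nm absorbance of p-nitroaniline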
For `O=C1OCCN1C(=O)[C@H]1[C@H](c2ccccc2)C(c2ccc(F)cc2)=NN1c1ccccc1`, the activation is -10.3% (inactive).

On to `O=C(O)CCN(Cc1ccccc1)S(=O)(=O)c1c(Cl)cccc1Cl`, for which the activation is 3.54% (inactive).

With `COc1ccc(S(=O)(=O)NCCOc2ccccc2)cc1F`, the activation was -0.02% (inactive).

As for `CN(CC(=O)Nc1ccccc1Cl)C(=O)COc1cccc2c1OC(C)(C)C2`, the activation is -0.56% (inactive).

In the case of `O=C1OCCN1C(=O)[C@H]1[C@H](c2ccc(Cl)cc2)C(c2cccc(Cl)c2)=NN1c1ccc(Br)cc1`, the activation was 10.5% (inactive).

On to `Cc1ccc2nsnc2c1S(=O)(=O)N1CCCC1C(=O)O` (stereo not drawn), for which the activation is 8.06% (inactive).

Take `CC1(C)C(C=C(Cl)Cl)C1C(=O)NC(O)C(=O)c1ccccc1` (stereo not drawn): the activation is 6.56% (inactive).

As to `CCNS(=O)(=O)c1ccc(NC(=O)c2cncc(Br)c2)cc1`, the activation is 3.96% (inactive).

Consider `O=C(Cn1cncn1)N/N=C/c1c2ccccc2cc2ccccc12`, for which the activation is -18.1% (inactive).

On to `CCOC(=O)N1CCN(Cc2nnc(-c3ccccc3Cl)o2)CC1`, for which the activation is -1.71% (inactive).

Turning to `O=c1cc(CO)oc(C(Nc2cccc(C(F)(F)F)c2)c2ccccn2)c1O` (stereo not drawn), the activation is -8.69% (inactive).

On to `COc1ccccc1N1CCN(C(=O)c2ccc(NC3=NC4CS(=O)(=O)CC4S3)cc2)CC1` (stereo not drawn), for which the activation is 5.2% (inactive).

Consider `CCCS(=O)(=O)N1CCC(C(=O)NCCc2ccc(OC)c(OC)c2)CC1`, for which the activation is 5.54% (inactive).

Turning to `COC(=O)/C=C(\Oc1ccccc1)C1(O)CCCCC1`, the activation was 7.7% (inactive).

For the compound `CNS(=O)(=O)c1cccc(C(=O)NC2CCCc3ccccc32)c1` (stereo not drawn), the activation was 38.5% (active).

Take `O=S(=O)(Cc1noc(-c2ccc(OC(F)(F)F)cc2)n1)c1ccc(F)cc1`: the activation was 10.7% (inactive).

For the compound `CCCCCc1nnc(NC(=O)c2ccc(=O)n(C)n2)s1`, the activation was 9.59% (inactive).

In the case of `CCOC(=O)Cn1c2c(c(-c3ccccc3OC)cc1=O)CCCC2`, the activation is 0.27% (inactive).

With `C=CCN1CN(S(=O)(=O)c2ccc(OC)cc2)c2nc3ccccc3nc21`, the activation was 10.1% (inactive).

In the case of `COc1ccc(-n2cc(CNC3CCOCC3)c(-c3cccc(F)c3)n2)cc1`, the activation was -1.78% (inactive).

Regarding `COc1ccccc1N1CCN(C(=O)c2cn(-c3ccccc3)nc2-c2cccnc2)CC1`, the activation was 6.33% (inactive).

For `CCCCOC(=O)Cn1c(=O)n(CC(=O)OCCCC)c2cc(C)ccc21`, the activation is 26.8% (active).

With `O=c1cc(CN2CCN(S(=O)(=O)/C=C/c3ccccc3)CC2)c2ccc(O)cc2o1`, the activation is 17.5% (inactive).

Turning to `CC(NC(=O)COc1ccc(-c2ccccc2)cc1)C1CCCO1` (stereo not drawn), the activation is -7.63% (inactive).

Turning to `CCN(C[C@H]1N[C@@](CC)(C(=O)OC)[C@H]2C(=O)N(C)C(=O)[C@@H]12)C(=O)Nc1ccc(F)cc1`, the activation was 3.05% (inactive).

As to `Cc1ccc(S(=O)(=O)N2C[C@@H]3CCCC[C@@H]3[C@@H](C)[C@H]2c2cn(Cc3ccccc3)c3ccc(F)cc23)cc1`, the activation was 6.02% (inactive).

As to `COc1ccc(Nc2ncnc3sc(C)cc23)cc1`, the activation was 4.02% (inactive).

For `COc1ccc(C(O)(C2CCCCC2)C(CN2CCCC2)c2ccccc2)cc1` (stereo not drawn), the activation is 0.02% (inactive).

Take `COc1ccc(NC(=O)CNC(=O)Cn2ccc3ccccc3c2=O)c(OC)c1`: the activation was -4.04% (inactive).

As for `COc1cccc(C(=O)n2ccc(-c3cccs3)n2)c1`, the activation was 7.3% (inactive).

For the compound `COc1ccccc1N1CCN(c2nc(C)cc(=O)[nH]2)CC1`, the activation is 14.3% (inactive).

As for `CC1=NN(C(N)=S)C(=O)C1N=Nc1cc(Cl)ccc1Cl` (stereo not drawn), the activation is 42% (active).

As for `COc1ccc(OCc2cc(C(=O)N3CCCC3)no2)c2ccccc12`, the activation is -1.07% (inactive).

Take `COc1cccc(CNC(=O)CN(C)S(=O)(=O)c2ccc3c(c2)c(=O)n(C)c(=O)n3C)c1`: the activation was 3.47% (inactive).

Consider `Cc1ccc(S(=O)(=O)N2CCC(C(=O)N[C@@H](C)C(=O)NCc3ccco3)CC2)cc1`, for which the activation was -5.6% (inactive).

For the compound `CC(C(=O)NCC1CCCCC1)N(C)Cc1cccc(Cl)c1` (stereo not drawn), the activation is -2.02% (inactive).

In the case of `O=[N+]([O-])c1cc(Cl)cc(/C=N/NC(=S)Nc2cc(S(=O)(=O)N3CCOCC3)ccc2Cl)c1O`, the activation was -6.79% (inactive).

Take `O=c1c2ccccc2ccc2ccc(P(=O)(O)O)cc12`: the activation was 4.72% (inactive).

Take `CCOc1cc(C(=O)N2CCc3cc(OC)c(OC)cc3C2)ccc1OC(F)F`: the activation was 10.5% (inactive).

Regarding `NC(=O)C1CCN(Cc2nc3c(Br)cc(Br)cc3c(=O)[nH]2)CC1`, the activation was -6.52% (inactive).

Consider `CSCCC(NS(=O)(=O)c1ccc(C)cc1)C(=O)N1CCCC1` (stereo not drawn), for which the activation is 0.13% (inactive).

Turning to `Cn1cc(S(=O)(=O)NC(c2ccccc2)c2ccccc2)c(=O)n(C)c1=O`, the activation was 8.63% (inactive).

With `COc1ccccc1N=Cc1c(O)c2ccccc2oc1=O`, the activation was 50.8% (active).

Consider `CC(C)CN(CC(C)C)C(=O)CN1c2cccc3cccc(c23)S1(=O)=O`, for which the activation is 4.17% (inactive).

For the compound `O=C(COc1ccccc1Cl)N1N=C(c2cccs2)CC1c1ccco1` (stereo not drawn), the activation is -20% (inactive).

Regarding `CN(C)CCCSc1ccccc1NC(=O)/C=C/c1ccccc1`, the activation is 10.4% (inactive).

For the compound `CNS(=O)(=O)c1cccc(C(=O)NCC2CCCCC2)c1`, the activation was 1.69% (inactive).

Take `CN(C(=O)CCNC(=O)Cn1ccc2ccccc2c1=O)c1ccc(Br)cc1`: the activation was 4.82% (inactive).

For the compound `COc1cccc2cc(C(C)N(CCCN3CCOCC3)C(=O)Nc3ccc(Cl)cc3)oc12` (stereo not drawn), the activation was 3.94% (inactive).

As to `COc1ccc2sc(-c3ccc(S(C)(=O)=O)cc3)c(C#Cc3cncn3C)c2c1`, the activation is 32.4% (active).

As to `O=C(Nc1cccc2c1CCCC2)c1ccc(F)cc1`, the activation is 7.3% (inactive).

With `Cc1ccccc1NC(=O)CSC1=NCCN1`, the activation is 9.38% (inactive).

On to `CC1CCN(C(=O)Cn2nnnc2CN2CCOCC2)CC1`, for which the activation is 0.88% (inactive).

As to `CC(C)C[C@@H](COc1ccccc1)N1CCN(CC(C)C)CCC1=O`, the activation was -4.75% (inactive).

With `O=C(CCn1nnc2ccccc2c1=O)N[C@@H](Cc1c[nH]c2ccccc12)C(=O)O`, the activation is 9.07% (inactive).

For the compound `CCOC(=O)C1(CCOC)CCN(Cc2cc3ccccc3s2)CC1`, the activation was 31.9% (active).

`COc1ccc(N2CCN(C(=O)Cn3cnc4sc(C)c(S(=O)(=O)N5CCOCC5)c4c3=O)CC2)cc1`: the activation is 7.13% (inactive).

With `COc1ccc(Nc2ncc(C(=O)N3CCN(c4ccccc4OC)CC3)c3ccccc23)cc1`, the activation is 49.2% (active).
